# Assay results published in ChEMBL document CHEMBL4014309, “Development of an Acrylate Derivative Targeting the NLRP3 Inflammasome for the Treatment of Inflammatory Bowel Disease” (J Med Chem, 2017).
# Active and inactive are the calls of the source. The rule behind the calls is not given here.
# Columns and labels:
# [1] = Cysteamine reactivity of the compound in PBS assessed as second order rate constant for free cysteamine release at 250 uM and pH 7.4 after 90 mins by DTNB reagent based RP-UHPLC analysis
# Summary of the method: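 Compound (250 µM) was mixed with equimolar cysteamine in pH 7.4 PBS containing 12.5% CH3CN at 37 °C. Free cysteamine was tracked with DTNB at several time points over 90 min. Second-order k2 came from 1/[CAM] = 1/[CAM]0 + kt, using 3–10 points per plot; mean ± SEM of ≥3 experiments.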
# [2] = species: Mus musculus; assay: Inhibition of NF-kB signaling pathway in C57BL/6 mouse bone marrow derived macrophages assessed as reduction in LPS-induced IL-6 gene expression at 10 to 100 uM preincubated for 30 mins followed by LPS stimulation measured after 4 hrs by qRT-PCR analysis
# Summary of the method: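 C57BL/6 bone marrow macrophages, differentiated with 20% L-cell medium, were preincubated with compound for 30 min. They were then left untreated or given LPS (1 ng/mL, 4 h). Tnfa, Il6 and Il1b expression was measured by quantitative RT-PCR as 2^-ΔΔCt.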
# [3] = target: NACHT, LRR and PYD domains-containing protein 3 (Mus musculus) (UniProt Q8R4B8); assay: Inhibition of NLRP3 inflammasome in LPS-primed C57BL/6 mouse bone marrow derived macrophages assessed as reduction in nigericin-induced IL-1beta production at 10 uM preincubated for 1 hr followed by stimulation with nigericin measured after 30 mins by ELISA
# Summary of the method: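 Bone marrow macrophages from C57BL/6 mice, differentiated with 20% L-cell medium, primed with LPS (1 µg/mL, 3 h). Test agent or vehicle was added for 1 h, then ATP (5 mM, 30 min) or nigericin (10 µM, 30 min). IL-1β in the medium was measured by ELISA. LDH in the medium was measured colorimetrically as % of total cellular LDH.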
# [4] = test system: Liver; assay: Drug metabolism in Sprague-Dawley rat liver microsomes assessed as formation of 2-(2-chlorobenzyl)acrylic acid at 100 uM at <1 min in presence of NADPH by UHPLC-MS analysis; assay type: ADME, microsome
# NACHT, LRR and PYD domains-containing protein 3 (Mus musculus), sequence (Q8R4B8 whole entry, the tested form may be a part): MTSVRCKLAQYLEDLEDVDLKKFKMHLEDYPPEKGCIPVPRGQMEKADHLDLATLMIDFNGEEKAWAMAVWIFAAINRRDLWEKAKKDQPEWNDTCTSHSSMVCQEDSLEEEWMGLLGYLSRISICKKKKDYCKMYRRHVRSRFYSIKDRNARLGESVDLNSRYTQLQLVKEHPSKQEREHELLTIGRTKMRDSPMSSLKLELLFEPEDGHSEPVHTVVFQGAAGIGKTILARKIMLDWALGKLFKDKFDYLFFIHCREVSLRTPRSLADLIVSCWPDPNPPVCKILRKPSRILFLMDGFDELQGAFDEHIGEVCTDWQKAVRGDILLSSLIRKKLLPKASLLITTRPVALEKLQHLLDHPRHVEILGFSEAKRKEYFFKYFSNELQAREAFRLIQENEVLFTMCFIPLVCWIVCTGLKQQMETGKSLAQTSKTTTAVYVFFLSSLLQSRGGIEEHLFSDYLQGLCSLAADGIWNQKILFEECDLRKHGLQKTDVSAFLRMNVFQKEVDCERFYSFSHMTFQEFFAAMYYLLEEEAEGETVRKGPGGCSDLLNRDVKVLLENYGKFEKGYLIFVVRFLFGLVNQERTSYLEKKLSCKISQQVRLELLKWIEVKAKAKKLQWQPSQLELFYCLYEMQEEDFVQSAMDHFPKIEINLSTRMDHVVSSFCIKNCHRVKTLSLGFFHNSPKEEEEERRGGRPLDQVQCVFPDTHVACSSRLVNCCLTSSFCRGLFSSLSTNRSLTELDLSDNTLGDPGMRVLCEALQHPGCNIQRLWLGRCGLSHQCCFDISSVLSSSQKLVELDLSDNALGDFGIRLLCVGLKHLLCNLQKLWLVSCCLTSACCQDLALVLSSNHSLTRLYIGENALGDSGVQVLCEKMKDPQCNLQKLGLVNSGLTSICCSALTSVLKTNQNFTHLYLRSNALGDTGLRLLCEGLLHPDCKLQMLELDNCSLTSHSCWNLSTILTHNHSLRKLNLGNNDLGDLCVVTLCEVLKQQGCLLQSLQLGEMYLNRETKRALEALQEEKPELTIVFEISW
smiles,measurement,setting,value
C=C(Cc1ccccc1Cl)C(=O)OCC,Drug metabolism,[1],Metabolite not detected
same,inhibition,[2],Active
same,inhibition,[3],Active
same,Drug metabolism,[4],Metabolite_Detected
